Test results as given in ChEMBL document CHEMBL1926588, “Sulfur and selenium derivatives of quinazoline and pyrido[2,3-d]pyrimidine: synthesis and study of their potential cytotoxic activity in vitro” (Eur J Med Chem, 2012).

Assays:
MCF7 [1] = assay: Cell cycle arrest in human MCF7 cells assessed as accumulation at subG1 phase at 15 uM after 12 hrs by propidium iodide staining-based flow cytometric analysis (reference value: 2.17 +/- 0.24%); type: functional
MCF7 [2] = assay: Cell cycle arrest in human MCF7 cells assessed as accumulation at G2/M phase at 15 uM after 12 hrs by propidium iodide staining-based flow cytometric analysis (reference value: 22.11 +/- 3.86%); type: functional
[3] = Cytotoxicity against human 184B5 cells after 72 hrs by MTT assay; type: cell-based
How it was run: (§1)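 MTT read-out after 72 h exposure at 37 °C in humidified 5% CO2, with five concentrations between 0.01 and 100. GI50 is 50% growth reduction versus untreated controls, TGI is complete growth inhibition, and LC50 is the concentration killing 50% of cells. Minimum three independent experiments.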

MCF7 [4] = assay: Induction of apoptosis in human MCF7 cells assessed as cell death at 5 uM after 24 hrs by TUNEL analysis relative to control; type: functional
MCF7 [5] = assay: Induction of apoptosis in human MCF7 cells assessed as cell death at 15 uM after 24 hrs by TUNEL analysis (reference value: 5.13 +/- 4.32%); type: functional
MCF7 [6] = assay: Cell cycle arrest in human MCF7 cells assessed as accumulation at S phase at 15 uM after 4 hrs by propidium iodide staining-based flow cytometric analysis (reference value: 19.09 +/- 4.54%); type: functional
MCF7 [7] = assay: Induction of apoptosis in human MCF7 cells assessed as cell death at 20 uM after 24 hrs by TUNEL analysis (reference value: 9.56 +/- 1.38%); type: functional
MCF7 [8] = assay: Induction of apoptosis in human MCF7 cells assessed as cell death at 10 uM after 48 hrs by TUNEL analysis (reference value: 4.23 +/- 1.99%); type: functional
MCF7 [9] = assay: Cell cycle arrest in human MCF7 cells assessed as accumulation at S phase at 15 uM after 12 hrs by propidium iodide staining-based flow cytometric analysis (reference value: 17.07 +/- 4.00%); type: functional
MCF7 [10] = assay: Cell cycle arrest in human MCF7 cells assessed as accumulation at subG1 phase at 15 uM after 24 hrs by propidium iodide staining-based flow cytometric analysis (reference value: 2.93 +/- 0.54%); type: functional
MCF7 [11] = assay: Induction of apoptosis in human MCF7 cells assessed as cell death at 5 uM after 24 hrs by TUNEL analysis (reference value: 9.28 +/- 1.71%); type: functional
MCF7 [12] = assay: Cell cycle arrest in human MCF7 cells assessed as accumulation at G0/G1 phase at 15 uM after 24 hrs by propidium iodide staining-based flow cytometric analysis (reference value: 51.83 +/- 5.64%); type: functional
MCF7 [13] = assay: Induction of apoptosis in human MCF7 cells assessed as cell death at 10 uM after 12 hrs by TUNEL analysis (reference value: 6.02 +/- 0.85%); type: functional
MCF7 [14] = assay: Induction of apoptosis in human MCF7 cells assessed as cell death at 20 uM after 24 hrs by TUNEL analysis relative to control; type: functional
[15] = Permeability of the compound across human Caco2 cells; type: ADME, cell-based; settings: Caco-2, read-out: permeability
MCF7 [16] = assay: Cytotoxicity against human MCF7 cells after 72 hrs by MTT assay; type: functional; settings: MCF7, 72 h; how it was run: as §1
MCF7 [17] = assay: Induction of apoptosis in human MCF7 cells assessed as cell death at 10 uM after 24 hrs by TUNEL analysis (reference value: 9.82 +/- 2.62%); type: functional
MCF7 [18] = assay: Induction of apoptosis in human MCF7 cells assessed as cell death at 1 uM after 24 hrs by TUNEL analysis (reference value: 6.12 +/- 1.61%); type: functional
MCF7 [19] = assay: Induction of apoptosis in human MCF7 cells assessed as cell death at 10 uM after 4 hrs by TUNEL analysis (reference value: 5.85 +/- 5.21%); type: functional
CCRF-CEM = assay: Cytotoxicity against human CCRF-CEM cells after 72 hrs by MTT assay; type: functional; how it was run: as §1
MCF7 [20] = assay: Cell cycle arrest in human MCF7 cells assessed as accumulation at G2/M phase at 15 uM after 4 hrs by propidium iodide staining-based flow cytometric analysis (reference value: 21.60 +/- 5.37%); type: functional
MCF7 [21] = assay: Cell cycle arrest in human MCF7 cells assessed as accumulation at G0/G1 phase at 15 uM after 12 hrs by propidium iodide staining-based flow cytometric analysis (reference value: 57.34 +/- 1.64%); type: functional
MCF7 [22] = assay: Cell cycle arrest in human MCF7 cells assessed as accumulation at S phase at 15 uM after 24 hrs by propidium iodide staining-based flow cytometric analysis (reference value: 12.39 +/- 1.54%); type: functional
[23] = Cytotoxicity against human HTB-54 cells after 72 hrs by MTT assay; type: functional; settings: HTB-54, 72 h; how it was run: as §1
MCF7 [24] = assay: Cell cycle arrest in human MCF7 cells assessed as accumulation at subG1 phase at 15 uM after 4 hrs by propidium iodide staining-based flow cytometric analysis (reference value: 5.90 +/- 1.36%); type: functional
MCF7 [25] = assay: Induction of apoptosis in human MCF7 cells assessed as cell death at 10 uM by TUNEL analysis; type: functional, cell-based; settings: TDE = time-dependent effect
MCF7 [26] = assay: Cell cycle arrest in human MCF7 cells assessed as accumulation at G0/G1 phase at 15 uM after 4 hrs by propidium iodide staining-based flow cytometric analysis (reference value: 49.38 +/- 4.74%); type: functional
MCF7 [27] = assay: Cell cycle arrest in human MCF7 cells assessed as accumulation at G2/M phase at 15 uM after 24 hrs by propidium iodide staining-based flow cytometric analysis (reference value: 32.37 +/- 7.73%); type: functional
HT-29 = assay: Cytotoxicity against human HT-29 cells after 72 hrs by MTT assay; type: functional; settings: HT-29, 72 h; how it was run: as §1
[28] = read-out: LC50 (the source's name)

`[SeH]c1nc([SeH])c2ccccc2n1` showed an Activity (MCF7 [1]) of 2.37%, an Activity (MCF7 [2]) of 25.63% and a GI50 at 72 h ([3]; 184B5 cells) of 0.49 µM. The LC50 ([3]; 184b5, 72 h) was 6.63 µM, the TGI ([3]; 184b5, 72 h) was 2.5 µM and the “fold change (FC)” value (MCF7 [4]) was 1.7. The Activity (MCF7 [5]) was 76.82%, the Activity (MCF7 [6]) was 23.29% and the Activity (MCF7 [7]) was 87.55%. It also gave an Activity (MCF7 [8]) of 58.31%, an Activity (MCF7 [9]) of 18.36% and an Activity (MCF7 [10]) of 3.46%. For the same molecule, the Activity (MCF7 [11]) was 16.32%, the Activity (MCF7 [12]) was 47.77% and the Activity (MCF7 [13]) was 12.26%. The “fold change (FC)” value (MCF7 [14]) was 9, the Papp [15] was 4.67 ×10⁻⁶ cm/s and the GI50 (MCF7 [16]) was 2.92 µM. The LC50 (MCF7 [16]) was over 100 µM, the TGI (MCF7 [16]) was 22.9 µM and the Activity (MCF7 [17]) was 27.29%. It also gave an Activity (MCF7 [18]) of 2.76%, an Activity (MCF7 [19]) of 6.01% and a GI50 (CCRF-CEM) of 2.99 µM. For the same molecule, the TGI (CCRF-CEM) was 6.01 µM, the CC50 (CCRF-CEM; [28]) was 9.03 µM and the Activity (MCF7 [20]) was 21.21%. The Activity (MCF7 [21]) was 56.21%, the Activity (MCF7 [22]) was 15.75% and the GI50 [23] was 5.98 µM. For the same molecule, the TGI [23] was 65.9 µM, the CC50 [23, 28] was over 100 µM and the Activity (MCF7 [24]) was 3.98%. The Activity (MCF7 [25]) was “tde”, the Activity (MCF7 [26]) was 52.09% and the Activity (MCF7 [27]) was 34.67%. For the same molecule, the GI50 (HT-29) was 8.98 µM, the TGI (HT-29) was 45.2 µM and the CC50 (HT-29; [28]) was 87.9 µM.
